Experimental data: ChEMBL document CHEMBL3588757, “Structure-based design, synthesis and biological testing of piperazine-linked bis-epipodophyllotoxin etoposide analogs” (Bioorg Med Chem, 2015)

Tests used:
Type in all cases: functional
[1] = test system: OVCAR-8; assay: Cytotoxicity against human OVCAR8 cells assessed as cell growth at 50 uM by SRB assay; settings: read-out: Activity
[2] = Cytotoxicity against human Hs578T cells assessed as cell growth at 5 uM by SRB assay; settings: Hs-578T, read-out: Activity
How it was run: (§1)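 Measured in the NCI-60 human tumour cell line panel using five-dose testing. Growth was recorded at each dose for each cell line, and a GI50 was derived for each line.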

[3] = test system: MOLT-4; assay: Cytotoxicity against human MOLT4 cells assessed as cell growth at 0.5 uM by SRB assay; settings: read-out: Activity
[4] = test system: MDA-MB-435; assay: Cytotoxicity against human MDA-MB-435 cells assessed as cell growth at 0.5 uM by SRB assay; settings: read-out: Activity
[5] = test system: COLO 205; assay: Cytotoxicity against human COLO205 cells assessed as cell growth at 50 uM by SRB assay; settings: read-out: Activity
[6] = test system: LOX IMVI; assay: Cytotoxicity against human LOXIMVI cells assessed as cell growth at 0.5 uM by SRB assay; settings: read-out: Activity
[7] = test system: CCRF-CEM; assay: Cytotoxicity against human CCRF-CEM cells by SRB assay
[8] = test system: SK-MEL-2; assay: Cytotoxicity against human SK-MEL-2 cells assessed as cell growth at 50 uM by SRB assay; settings: read-out: Activity
[9] = test system: 786-0; assay: Cytotoxicity against human 786-0 cells assessed as cell growth at 5 uM by SRB assay; settings: read-out: Activity
[10] = test system: TK-10; assay: Cytotoxicity against human TK10 cells assessed as cell growth at 50 uM by SRB assay; settings: read-out: Activity
[11] = test system: SF-539; assay: Cytotoxicity against human SF539 cells assessed as cell growth at 5 uM by SRB assay; settings: read-out: Activity
[12] = test system: COLO 205; assay: Cytotoxicity against human COLO205 cells assessed as cell growth at 0.005 uM by SRB assay; settings: read-out: Activity
[13] = test system: UACC-62; assay: Cytotoxicity against human UACC62 cells assessed as cell growth at 0.05 uM by SRB assay; settings: read-out: Activity
[14] = test system: NCI-H522; assay: Cytotoxicity against human NCI-H522 cells assessed as cell growth at 0.005 uM by SRB assay; settings: read-out: Activity
[15] = test system: DU-145; assay: Cytotoxicity against human DU145 cells assessed as cell growth at 0.5 uM by SRB assay; settings: read-out: Activity; how it was run: as §1
[16] = test system: OVCAR-5; assay: Cytotoxicity against human OVCAR5 cells by SRB assay
How it was run: (§2)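 NCI-60 panel screen; 5-dose testing giving GI50 per cell line, plus a single 10 µM one-dose test. Method details not given beyond the NCI screen.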

[17] = test system: HCT-15; assay: Cytotoxicity against human HCT15 cells assessed as cell growth at 5 uM by SRB assay; settings: read-out: Activity; how it was run: as §1
[18] = test system: HCT-116; assay: Cytotoxicity against human HCT116 cells assessed as cell growth at 5 uM by SRB assay; settings: read-out: Activity; how it was run: as §1
[19] = test system: HL-60(TB); assay: Cytotoxicity against human HL-60(TB) cells assessed as cell growth at 5 uM by SRB assay; settings: read-out: Activity; how it was run: as §1
[20] = test system: NCI-H460; assay: Cytotoxicity against human NCI-H460 cells assessed as cell growth at 5 uM by SRB assay; settings: read-out: Activity
[21] = test system: CCRF-CEM; assay: Cytotoxicity against human CCRF-CEM cells assessed as cell growth at 0.5 uM by SRB assay; settings: read-out: Activity
[22] = test system: HOP-62; assay: Cytotoxicity against human HOP62 cells by SRB assay; how it was run: as §1
[23] = test system: MOLT-4; assay: Cytotoxicity against human MOLT4 cells assessed as cell growth at 0.05 uM by SRB assay; settings: read-out: Activity
[24] = test system: UO-31; assay: Cytotoxicity against human UO31 cells assessed as cell growth at 5 uM by SRB assay; settings: read-out: Activity
[25] = test system: A498; assay: Cytotoxicity against human A498 cells assessed as cell growth at 50 uM by SRB assay; settings: read-out: Activity
[26] = test system: NCI-H522; assay: Cytotoxicity against human NCI-H522 cells assessed as cell growth at 0.5 uM by SRB assay; settings: read-out: Activity
[27] = test system: KM12; assay: Cytotoxicity against human KM12 cells assessed as cell growth at 0.005 uM by SRB assay; settings: read-out: Activity
[28] = test system: SF-268; assay: Cytotoxicity against human SF268 cells assessed as cell growth at 0.5 uM by SRB assay; settings: read-out: Activity
[29] = test system: T47D; assay: Cytotoxicity against human T47D cells by SRB assay; how it was run: as §2
[30] = test system: T47D; assay: Cytotoxicity against human T47D cells assessed as cell growth at 0.005 uM by SRB assay; settings: read-out: Activity
[31] = Cytotoxicity against human Hs578T cells by SRB assay; settings: Hs-578T; how it was run: as §1
[32] = test system: U-251; assay: Cytotoxicity against human U251 cells assessed as cell growth at 0.005 uM by SRB assay; settings: read-out: Activity
[33] = test system: MDA-MB-231; assay: Cytotoxicity against human MDA-MB-231/ATCC cells assessed as cell growth at 50 uM by SRB assay; settings: read-out: Activity
[34] = test system: OVCAR-8; assay: Cytotoxicity against human OVCAR8 cells by SRB assay; how it was run: as §2
[35] = test system: A498; assay: Cytotoxicity against human A498 cells assessed as cell growth at 0.5 uM by SRB assay; settings: read-out: Activity
[36] = test system: SF-268; assay: Cytotoxicity against human SF268 cells assessed as cell growth at 0.05 uM by SRB assay; settings: read-out: Activity
[37] = test system: SK-MEL-28; assay: Cytotoxicity against human SK-MEL-28 cells assessed as cell growth at 0.005 uM by SRB assay; settings: read-out: Activity
[38] = Cytotoxicity against human Hs578T cells assessed as cell growth at 0.005 uM by SRB assay; settings: Hs-578T, read-out: Activity; how it was run: as §1
[39] = test system: OVCAR-3; assay: Cytotoxicity against human OVCAR3 cells assessed as cell growth at 5 uM by SRB assay; settings: read-out: Activity
[40] = test system: OVCAR-8; assay: Cytotoxicity against human OVCAR8 cells assessed as cell growth at 0.5 uM by SRB assay; settings: read-out: Activity
[41] = test system: SW-620; assay: Cytotoxicity against human SW620 cells assessed as cell growth at 5 uM by SRB assay; settings: read-out: Activity
[42] = Cytotoxicity against human Hs578T cells assessed as cell growth at 0.5 uM by SRB assay; settings: Hs-578T, read-out: Activity; how it was run: as §1
[43] = test system: SK-OV-3; assay: Cytotoxicity against human SKOV3 cells assessed as cell growth at 0.5 uM by SRB assay; settings: read-out: Activity
[44] = test system: SK-MEL-2; assay: Cytotoxicity against human SK-MEL-2 cells assessed as cell growth at 0.005 uM by SRB assay; settings: read-out: Activity
[45] = read-out: LC50 (the source's name)
[46] = read-out: pLC50 (the source's name) (converted)

COc1cc([C@@H]2c3cc4c(cc3[C@@H](NC(=O)CN3CCN(CCCCCCN5CCN(CC(=O)N[C@@H]6c7cc8c(cc7[C@@H](c7cc(OC)c(O)c(OC)c7)[C@H]7C(=O)OC[C@@H]76)OCO8)CC5)CC3)[C@H]3COC(=O)[C@H]23)OCO4)cc(OC)c1O
growth at 50 µM [1]: 43%
growth at 5 µM [2]: 64%
growth at 0.5 µM [3]: 23%
growth at 0.5 µM [4]: 84%
growth at 50 µM [5]: -3%
growth at 0.5 µM [6]: 61%
GI50 ([7]; read-out: GI50): 253 nM
CC50 [7, 45]: > 50 µM
TGI ([7]; read-out: TGI): > 50 µM
GI50 ([7]; read-out: pGI50 (converted)): 251 nM
CC50 [7, 46]: > 50.1 µM
TGI ([7]; read-out: pTGI): > 50.1 µM
growth at 50 µM [8]: -15%
growth at 5 µM [9]: 40%
growth at 50 µM [10]: 63%
growth at 5 µM [11]: 12%
growth at 0.005 µM [12]: 101%
growth at 0.05 µM [13]: 90%
growth at 0.005 µM [14]: 99%
growth at 0.5 µM [15]: 89%
GI50 ([16]; read-out: GI50): 7.24 µM
CC50 [16, 45]: > 50 µM
TGI ([16]; read-out: TGI): > 50 µM
GI50 ([16]; read-out: pGI50 (converted)): 7.24 µM
CC50 [16, 46]: > 50.1 µM
TGI ([16]; read-out: pTGI (converted)): > 50.1 µM
growth at 5 µM [17]: 82%
growth at 5 µM [18]: 40%
growth at 5 µM [19]: 6%
growth at 5 µM [20]: 11%
growth at 0.5 µM [21]: 31%
GI50 ([22]; read-out: GI50): 3.6 µM
CC50 [22, 45]: > 50 µM
TGI ([22]; read-out: TGI): 22.8 µM
GI50 ([22]; read-out: pGI50 (converted)): 3.63 µM
CC50 [22, 46]: > 50.1 µM
TGI ([22]; read-out: pTGI (converted)): 22.9 µM
growth at 0.05 µM [23]: 105%
growth at 5 µM [24]: 89%
growth at 50 µM [25]: -10%
growth at 0.5 µM [26]: 75%
growth at 0.005 µM [27]: 103%
growth at 0.5 µM [28]: 74%
GI50 ([29]; read-out: GI50): 2010 nM
CC50 [29, 45]: > 50 µM
TGI ([29]; read-out: TGI): > 50 µM
GI50 ([29]; read-out: pGI50 (converted)): 2000 nM
CC50 [29, 46]: > 50.1 µM
TGI ([29]; read-out: pTGI (converted)): > 50.1 µM
growth at 0.005 µM [30]: 97%
GI50 ([31]; read-out: GI50): 8.93 µM
CC50 [31, 45]: > 50 µM
TGI ([31]; read-out: TGI): > 50 µM
GI50 ([31]; read-out: pGI50 (converted)): 8.91 µM
CC50 [31, 46]: > 50.1 µM
TGI ([31]; read-out: pTGI (converted)): > 50.1 µM
growth at 0.005 µM [32]: 102%
growth at 50 µM [33]: 13%
GI50 ([34]; read-out: GI50): 35.7 µM
CC50 [34, 45]: > 50 µM
TGI ([34]; read-out: TGI): > 50 µM
GI50 ([34]; read-out: pGI50 (converted)): 35.5 µM
CC50 [34, 46]: > 50.1 µM
TGI ([34]; read-out: pTGI (converted)): > 50.1 µM
growth at 0.5 µM [35]: 78%
growth at 0.05 µM [36]: 100%
growth at 0.005 µM [37]: 100%
growth at 0.005 µM [38]: 95%
growth at 5 µM [39]: 63%
growth at 0.5 µM [40]: 111%
growth at 5 µM [41]: 37%
growth at 0.5 µM [42]: 77%
growth at 0.5 µM [43]: 97%
growth at 0.005 µM [44]: 102%
